# Results taken from ChEMBL document CHEMBL3808334, “Synthesis and in vitro evaluation of novel triazine analogues as anticancer agents and their interaction studies with bovine serum albumin” (Eur J Med Chem, 2016).
# Key:
# Assay type in all cases: functional
# [1] = Growth inhibition of human BT549 cells assessed as cell growth at 10^-4 M incubated for 48 hrs by sulforhodamine B assay; conditions: BT-549, 48 h, read-out: Activity
# Outline: (§1)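 Five-dose assay: five concentrations from 10-fold or ½-log serial dilutions. Cells are plated at 5,000–40,000 per well according to doubling time, grown 24 h, then exposed 48 h at 37 °C, 5% CO₂. Fixed with cold 50% TCA (final addition) for 60 min at 4 °C and stained with 0.4% SRB in 1% acetic acid. Bound dye is solubilized in 10 mM Tris base and read at 515 nm. GI₅₀ is where [(Ti−Tz)/(C−Tz)]×100 = 50, with a time-zero plate as Tz.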
# [2] = Growth inhibition of human HCT15 cells incubated for 48 hrs by sulforhodamine B assay; conditions: HCT-15, 48 h
# Outline: (§2)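 Cells seeded at 5,000–40,000/well according to doubling time and preincubated 24 h at 37 °C, 5% CO2. Time-zero plates were TCA-fixed. DMSO concentrate was diluted in medium with 50 µg/ml gentamicin to give five concentrations (10-fold or ½ log steps), then exposed 48 h. Cells were TCA-fixed, stained with 0.4% SRB and read at 515 nm. Percent growth was taken against time-zero and control; GI50, TGI and LC50 derived.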
# A498 = experiment: Growth inhibition of human A498 cells incubated for 48 hrs by sulforhodamine B assay; conditions: A498, 48 h; outline: as §1
# SR [3] = experiment: Growth inhibition of human SR cells assessed as cell growth at 10^-7 M incubated for 48 hrs by sulforhodamine B assay; conditions: read-out: Activity
# [4] = Growth inhibition of human RXF393 cells assessed as cell growth at 10^-5 M incubated for 48 hrs by sulforhodamine B assay; conditions: RXF 393, 48 h, read-out: Activity
# [5] = Growth inhibition of human RPMI8226 cells assessed as cell growth at 10^-4 M incubated for 48 hrs by sulforhodamine B assay; conditions: RPMI-8226, 48 h, read-out: Activity
# EKVX = experiment: Growth inhibition of human EKVX cells assessed as cell growth at 10^-4 M incubated for 48 hrs by sulforhodamine B assay; conditions: read-out: Activity; outline: as §2
# [6] = Growth inhibition of human COLO205 cells assessed as cell growth at 10^-4 M incubated for 48 hrs by sulforhodamine B assay; conditions: COLO 205, 48 h, read-out: Activity; outline: as §2
# [7] = Growth inhibition of human HCT15 cells assessed as cell growth at 10^-4 M incubated for 48 hrs by sulforhodamine B assay; conditions: HCT-15, 48 h, read-out: Activity; outline: as §2
# MDA-MB-435 = experiment: Growth inhibition of human MDA-MB-435 cells assessed as cell growth at 10^-7 M incubated for 48 hrs by sulforhodamine B assay; conditions: MDA-MB-435, 48 h, read-out: Activity
# SK-MEL-2 [8] = experiment: Growth inhibition of human SK-MEL-2 cells assessed as cell growth at 10^-7 M incubated for 48 hrs by sulforhodamine B assay; conditions: SK-MEL-2, 48 h, read-out: Activity
# SK-MEL-28 [9] = experiment: Growth inhibition of human SK-MEL-28 cells assessed as cell growth at 10^-4 M incubated for 48 hrs by sulforhodamine B assay; conditions: SK-MEL-28, 48 h, read-out: Activity
# [10] = Growth inhibition of human OVCAR4 cells assessed as cell growth at 10^-7 M incubated for 48 hrs by sulforhodamine B assay; conditions: OVCAR-4, 48 h, read-out: Activity
# SK-MEL-2 [11] = experiment: Growth inhibition of human SK-MEL-2 cells assessed as cell growth at 10 uM incubated for 48 hrs by sulforhodamine B assay; conditions: SK-MEL-2, 48 h, read-out: Activity
# [12] = Growth inhibition of human MOLT4 cells assessed as cell growth at 10^-8 M incubated for 48 hrs by sulforhodamine B assay; conditions: MOLT-4, 48 h, read-out: Activity
# NCI-H23 [13] = experiment: Growth inhibition of human NCI-H23 cells assessed as cell growth at 10^-6 M incubated for 48 hrs by sulforhodamine B assay; conditions: NCI-H23, 48 h, read-out: Activity
# KM12 = experiment: Growth inhibition of human KM12 cells assessed as cell growth at 10^-6 M incubated for 48 hrs by sulforhodamine B assay; conditions: KM12, 48 h, read-out: Activity
# [14] = Growth inhibition of human SNB19 cells assessed as cell growth at 10^-8 M incubated for 48 hrs by sulforhodamine B assay; conditions: SNB-19, 48 h, read-out: Activity
# SK-MEL-28 [15] = experiment: Growth inhibition of human SK-MEL-28 cells assessed as cell growth at 10^-6 M incubated for 48 hrs by sulforhodamine B assay; conditions: SK-MEL-28, 48 h, read-out: Activity
# [16] = Growth inhibition of human PC3 cells assessed as cell growth at 10^-6 M incubated for 48 hrs by sulforhodamine B assay; conditions: PC-3, 48 h, read-out: Activity
# MCF7 = experiment: Growth inhibition of human MCF7 cells assessed as cell growth at 10^-6 M incubated for 48 hrs by sulforhodamine B assay; conditions: MCF7, 48 h, read-out: Activity
# MDA-MB-231 = experiment: Growth inhibition of human MDA-MB-231 cells assessed as cell growth at 10^-6 M incubated for 48 hrs by sulforhodamine B assay; conditions: MDA-MB-231, 48 h, read-out: Activity
# [17] = Growth inhibition of human HOP62 cells assessed as cell growth at 10^-5 M incubated for 48 hrs by sulforhodamine B assay; conditions: HOP-62, 48 h, read-out: Activity
# NCI-H23 [18] = experiment: Growth inhibition of human NCI-H23 cells assessed as cell growth at 10^-5 M incubated for 48 hrs by sulforhodamine B assay; conditions: NCI-H23, 48 h, read-out: Activity
# [19] = Growth inhibition of human HCT116 cells assessed as cell growth at 10^-5 M incubated for 48 hrs by sulforhodamine B assay; conditions: HCT-116, 48 h, read-out: Activity; outline: as §2
# [20] = Growth inhibition of human LOXIMVI cells assessed as cell growth at 10^-5 M incubated for 48 hrs by sulforhodamine B assay; conditions: LOX IMVI, read-out: Activity
# SK-MEL-5 = experiment: Growth inhibition of human SK-MEL-5 cells assessed as cell growth at 10^-5 M incubated for 48 hrs by sulforhodamine B assay; conditions: SK-MEL-5, 48 h, read-out: Activity
# [21] = Growth inhibition of human OVCAR3 cells assessed as cell growth at 10^-5 M incubated for 48 hrs by sulforhodamine B assay; conditions: OVCAR-3, 48 h, read-out: Activity
# SR [22] = experiment: Growth inhibition of human SR cells assessed as cell growth at 10 uM incubated for 48 hrs by sulforhodamine B assay; conditions: read-out: Activity
# [23] = Growth inhibition of human SNB75 cells assessed as cell growth at 10 uM incubated for 48 hrs by sulforhodamine B assay; conditions: SNB-75, 48 h, read-out: Activity
# [24] = Growth inhibition of human leukemia cells incubated for 48 hrs by sulforhodamine B assay; conditions: Leukemia cell; for CC50: read-out: LC50 (the source's name)
# [25] = read-out: LC50 (the source's name)
# [26] = read-out: pLC50 (the source's name) (converted)
structure (smiles),measurement,setting,value
c1ccc(-c2nc(Nc3ccc(-c4nc5ccccc5[nH]4)cc3)nc(N3CCOCC3)n2)cc1,growth at 100 µM,[1],-80%
same,GI50,[2]; read-out: GI50,0.343 µM
same,TGI,[2]; read-out: TGI,1.54 µM
same,GI50,[2]; read-out: pGI50 (converted),0.347 µM
same,TGI,[2]; read-out: pTGI (converted),1.55 µM
same,GI50,A498; read-out: GI50,1.09 µM
same,CC50,A498; [25],6.31 µM
same,TGI,A498; read-out: TGI,2.62 µM
same,GI50,A498; read-out: pGI50 (converted),1.1 µM
same,CC50,A498; [26],6.31 µM
same,TGI,A498; read-out: pTGI (converted),2.63 µM
same,growth at 0.1 µM,SR [3],58%
same,growth at 10 µM,[4],-63%
same,growth at 100 µM,[5],-37%
same,growth at 100 µM,EKVX,-66%
same,growth at 100 µM,[6],-74%
same,growth at 100 µM,[7],-49%
same,growth at 0.1 µM,MDA-MB-435,101%
same,growth at 0.1 µM,SK-MEL-2 [8],101%
same,growth at 100 µM,SK-MEL-28 [9],-72%
same,growth at 0.1 µM,[10],103%
same,growth at 10 µM,SK-MEL-2 [11],-52.7%
same,growth at 0.01 µM,[12],96%
same,growth at 1 µM,NCI-H23 [13],93%
same,growth at 1 µM,KM12,85%
same,growth at 0.01 µM,[14],98%
same,growth at 1 µM,SK-MEL-28 [15],82%
same,growth at 1 µM,[16],92%
same,growth at 1 µM,MCF7,47%
same,growth at 1 µM,MDA-MB-231,63%
same,growth at 10 µM,[17],-74%
same,growth at 10 µM,NCI-H23 [18],-44%
same,growth at 10 µM,[19],-61%
same,growth at 10 µM,[20],-61%
same,growth at 10 µM,SK-MEL-5,-92%
same,growth at 10 µM,[21],-90%
same,growth at 10 µM,SR [22],8.94%
same,growth at 10 µM,[23],-89.7%
same,GI50,[24],0.57 µM
same,TGI,[24],2.17 µM
same,CC50,[24],16.3 µM
Fc1ccc(-c2nc(Nc3ccc(-c4nc5ccccc5[nH]4)cc3)nc(N3CCOCC3)n2)cc1,growth at 100 µM,[1],-28%
same,GI50,[2]; read-out: GI50,1.67 µM
same,CC50,[2]; [25],> 100 µM
same,TGI,[2]; read-out: TGI,4.78 µM
same,GI50,[2]; read-out: pGI50 (converted),1.66 µM
same,CC50,[2]; [26],> 100 µM
same,TGI,[2]; read-out: pTGI (converted),4.79 µM
same,GI50,A498; read-out: GI50,1.52 µM
same,CC50,A498; [25],8.42 µM
same,TGI,A498; read-out: TGI,3.57 µM
same,GI50,A498; read-out: pGI50 (converted),1.51 µM
same,CC50,A498; [26],8.51 µM
same,TGI,A498; read-out: pTGI (converted),3.55 µM
same,growth at 0.1 µM,SR [3],87%
same,growth at 10 µM,[4],-37%
same,growth at 100 µM,[5],-14%
same,growth at 100 µM,EKVX,3%
same,growth at 100 µM,[6],-57%
same,growth at 100 µM,[7],-13%
same,growth at 0.1 µM,MDA-MB-435,102%
same,growth at 0.1 µM,SK-MEL-2 [8],101%
same,growth at 100 µM,SK-MEL-28 [9],-36%
same,growth at 0.1 µM,[10],104%
same,growth at 10 µM,SK-MEL-2 [11],-19.2%
same,growth at 0.01 µM,[12],98%
same,growth at 1 µM,NCI-H23 [13],85%
same,growth at 1 µM,KM12,86%
same,growth at 0.01 µM,[14],102%
same,growth at 1 µM,SK-MEL-28 [15],84%
same,growth at 1 µM,[16],93%
same,growth at 1 µM,MCF7,85%
same,growth at 1 µM,MDA-MB-231,73%
same,growth at 10 µM,[17],-34%
same,growth at 10 µM,[19],-84%
same,growth at 10 µM,[20],-73%
same,growth at 10 µM,SK-MEL-5,-87%
same,growth at 10 µM,[21],-61%
same,growth at 10 µM,SR [22],6.01%
same,growth at 10 µM,[23],-19.2%
same,GI50,[24],2.02 µM
same,TGI,[24],6.11 µM
same,CC50,[24],> 100 µM
c1ccc2[nH]c(-c3ccc(Nc4nc(N5CCCCC5)nc(N5CCOCC5)n4)cc3)nc2c1,growth at 100 µM,[1],-50%
same,GI50,[2]; read-out: GI50,1.88 µM
same,CC50,[2]; [25],> 100 µM
same,TGI,[2]; read-out: TGI,4.38 µM
same,GI50,[2]; read-out: pGI50 (converted),1.86 µM
same,CC50,[2]; [26],> 100 µM
same,TGI,[2]; read-out: pTGI (converted),4.37 µM
same,GI50,A498; read-out: GI50,1.77 µM
same,CC50,A498; [25],9.89 µM
same,TGI,A498; read-out: TGI,4.18 µM
same,GI50,A498; read-out: pGI50 (converted),1.78 µM
same,CC50,A498; [26],10 µM
same,TGI,A498; read-out: pTGI (converted),4.17 µM
same,growth at 0.1 µM,SR [3],88%
same,growth at 10 µM,[4],-43%
same,growth at 100 µM,[5],-24%
same,growth at 100 µM,EKVX,1%
same,growth at 100 µM,[6],-69%
same,growth at 100 µM,[7],-22%
same,growth at 0.1 µM,MDA-MB-435,95%
same,growth at 0.1 µM,SK-MEL-2 [8],102%
same,growth at 100 µM,SK-MEL-28 [9],-54%
same,growth at 0.1 µM,[10],97%
same,growth at 10 µM,SK-MEL-2 [11],-20.6%
same,growth at 0.01 µM,[12],99%
same,growth at 1 µM,NCI-H23 [13],91%
same,growth at 1 µM,KM12,93%
same,growth at 0.01 µM,[14],101%
same,growth at 1 µM,SK-MEL-28 [15],87%
same,growth at 1 µM,[16],101%
same,growth at 1 µM,MCF7,87%
same,growth at 1 µM,MDA-MB-231,92%
same,growth at 10 µM,[17],-52%
same,growth at 10 µM,NCI-H23 [18],6%
same,growth at 10 µM,[19],-67%
same,growth at 10 µM,[20],-72%
same,growth at 10 µM,SK-MEL-5,-90%
same,growth at 10 µM,[21],-25%
same,growth at 10 µM,SR [22],9.79%
same,growth at 10 µM,[23],-0.68%
same,GI50,[24],2.37 µM
same,TGI,[24],6.5 µM
same,CC50,[24],> 100 µM
